# Results from paper PMC3790647 (Clinical cancer research : an official journal of the …, 2013).
# Marks after values point to notes of the source that are not given here.
# Assays:
# HeLa cells = conditions: ref Investigator’s Brochure, version 5, 2010; cited from earlier work
# [1] = Plasma pharmacokinetics of resminostat in patients; format: in vivo, human; conditions: for half-life / AUC / AUC(0-inf) / Tmax / Cmax: human, plasma
# Summary of the method: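 Oral capsules (100–800 mg) were taken once daily within 30 min after a light meal with 240 ml water, with a 1 h post-dose fast on PK days. Day 1 blood was drawn pre-dose to 24 h (15 min–10 h series plus 24 h); days 5 and 47, pre-dose to 8 h. Samples (2 ml EDTA) were kept on ice, spun 10 min at 2700 × g at 4°C, and plasma stored at −80°C. Analysis used validated HPLC-MS/MS and non-compartmental (extravascular) analysis, with AUC0-∞, Cmax and t½ log-transformed.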
# HDAC enzyme = test: Cellular HDAC enzyme activity assay in patient blood cells; format: in vivo, human; conditions: plasma concentration, 2 hour post-dose on day 1, all dose levels, Hill model
# Summary of the method: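 Whole citrate blood (1 ml) was incubated 2 h at 37°C with fluorogenic substrate Boc-K(Ac)-AMC, then erythrocytes were lysed and cells stored at −80°C. Developer reagent lysed cells and released fluorescence from the deacetylated substrate, read by fluorimetry. Untreated control was set as 100% activity and 10 μM trichostatin A as 100% inhibition. Sampling: C1D1 pre-dose, 2, 5, 8, 24 h; C1D5; C4D5.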
# histone H4 acetylation = test: Histone H4 acetylation in PBMC by Western blotting; format: in vivo, human; conditions: 800 mg dose level
# advanced solid tumors = test: Tumor response by RECIST 1.0; format: in vivo, human
# Summary of the method: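 Patients with at least one RECIST-measurable lesion and progressive disease at entry had CT and/or MRI every 8 weeks for up to 6 months of treatment, then every 12 weeks. Response was scored by RECIST 1.0. Dosing was oral once daily on days 1–5 every 14 days, 100–800 mg.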
# [2] = system: relapsed/refractory Hodgkin lymphoma; conditions: cited from earlier work
# [3] = system: rodent and human cancer cell lines; conditions: large variety of cell lines; ref Investigator’s Brochure, version 5, 2010; cited from earlier work
# multiple myeloma cells = conditions: cited from earlier work
smiles,measurement,setting,value
CN(C)Cc1ccc(S(=O)(=O)n2ccc(/C=C/C(=O)NO)c2)cc1 [resminostat],Induction of histone H3 hyperacetylation and endogenous p21waf1,HeLa cells,dose-dependent induction
same,Change in AUC and Cmax between treatment days 1 and 5,[1]; all studied dose levels,no significant change
same,"Time at which peak plasma concentration Cmax was attained, median value","[1]; day 1, single dosing, all doses",2 h
same,Clearance,"[1]; day 1, single oral administration, 100 mg, N=3, geometric mean (68% range), free-base","80900 (51600, 127000) mL/h"
same,Clearance,"[1]; day 1, single oral administration, 200 mg, N=3, geometric mean (68% range), free-base","53800 (45000, 64300) mL/h"
same,Clearance,"[1]; day 1, single oral administration, 400 mg, N=3, geometric mean (68% range), free-base","52500 (50600, 54400) mL/h"
same,Clearance,"[1]; day 1, single oral administration, 600 mg, N=3, geometric mean (68% range), free-base","41400 (32200, 53300) mL/h"
same,Clearance,"[1]; day 1, single oral administration, 800 mg, N=7, geometric mean (68% range), free-base","37700 (29500, 48200) mL/h"
same,Clearance,"[1]; day 5, multiple oral administration, 100 mg, N=3, geometric mean (68% range), free-base","75100 (51000, 110000) mL/h"
same,Clearance,"[1]; day 5, multiple oral administration, 200 mg, N=3, geometric mean (68% range), free-base","59500 (45500, 77800) mL/h"
same,Clearance,"[1]; day 5, multiple oral administration, 400 mg, N=3, geometric mean (68% range), free-base","49300 (39900, 61000) mL/h"
same,Clearance,"[1]; day 5, multiple oral administration, 600 mg, n = 2, geometric mean (68% range), free-base","31100 (27100, 35600)^b mL/h"
same,Clearance,"[1]; day 5, multiple oral administration, 800 mg, N=6, geometric mean (68% range), free-base","41200 (29900, 56800) mL/h"
same,half-life,"[1]; oral, Terminal plasma elimination half-life, range, day 1, all doses",2.35 to 4.41 h
same,AUC,"[1]; po, 100 mg",1330 ng·h/mL
same,AUC(0-inf),"[1]; po, 100 mg",1240 ng·h/mL
same,Tmax,"[1]; po, 100 mg",2 h
same,Cmax,"[1]; po, 100 mg, day 1, single oral administration, 100 mg, N=3, geometric mean (68% range), free-base",487 ng/mL
same,Cmax,"[1]; po, 100 mg, day 5, multiple oral administration, 100 mg, N=3, geometric mean (68% range), free-base",373 ng/mL
same,half-life,"[1]; po, 100 mg, Half-life, day 1, single oral administration, 100 mg, N=3, geometric mean (68% range), free-base",3.77 h
same,AUC,"[1]; po, 200 mg",3360 ng·h/mL
same,AUC(0-inf),"[1]; po, 200 mg",3720 ng·h/mL
same,Tmax,"[1]; po, 200 mg",2 h
same,Cmax,"[1]; po, 200 mg, day 1, single oral administration, 200 mg, N=3, geometric mean (68% range), free-base",1470 ng/mL
same,Cmax,"[1]; po, 200 mg, day 5, multiple oral administration, 200 mg, N=3, geometric mean (68% range), free-base",1060 ng/mL
same,half-life,"[1]; po, 200 mg, Half-life, day 1, single oral administration, 200 mg, N=3, geometric mean (68% range), free-base",3.12 h
same,AUC,"[1]; po, 400 mg",8110 ng·h/mL
same,AUC(0-inf),"[1]; po, 400 mg",7630 ng·h/mL
same,Tmax,"[1]; po, 400 mg",2.5 h
same,Cmax,"[1]; po, 400 mg, day 1, single oral administration, 400 mg, N=3, geometric mean (68% range), free-base",2160 ng/mL
same,Cmax,"[1]; po, 400 mg, day 5, multiple oral administration, 400 mg, N=3, geometric mean (68% range), free-base",2270 ng/mL
same,half-life,"[1]; po, 400 mg, Half-life, day 1, single oral administration, 400 mg, N=3, geometric mean (68% range), free-base",3.44 h
same,AUC,"[1]; po, 600 mg",19300 ng·h/mL
same,AUC(0-inf),"[1]; po, 600 mg",14500 ng·h/mL
same,Tmax,"[1]; po, 600 mg",2.5 h
same,Cmax,"[1]; po, 600 mg, day 1, single oral administration, 600 mg, N=3, geometric mean (68% range), free-base",4100 ng/mL
same,Cmax,"[1]; po, 600 mg, day 5, multiple oral administration, 600 mg, N=3, geometric mean (68% range), free-base",3000 ng/mL
same,half-life,"[1]; po, 600 mg, Half-life, day 1, single oral administration, 600 mg, N=3, geometric mean (68% range), free-base",2.84 h
same,AUC,"[1]; po, 800 mg",19400 ng·h/mL
same,AUC(0-inf),"[1]; po, 800 mg",21200 ng·h/mL
same,Tmax,"[1]; po, 800 mg",1.75 h
same,Cmax,"[1]; po, 800 mg, day 1, single oral administration, 800 mg, N=7, geometric mean (68% range), free-base",4970 ng/mL
same,Cmax,"[1]; po, 800 mg, day 5, multiple oral administration, 800 mg, N=6, geometric mean (68% range), free-base",4510 ng/mL
same,half-life,"[1]; po, 800 mg, Half-life, day 1, single oral administration, 800 mg, N=7, geometric mean (68% range), free-base",2.81 h
same,Oral bioavailability (judged from plasma exposure),"[1]; patients, oral capsules",good oral bioavailability
same,Resminostat concentration at 50% of HDAC enzyme inhibition,HDAC enzyme,306 ng/mL
same,Median increase of histone H4 acetylation level,histone H4 acetylation,10 fold
same,Patients who achieved SD,advanced solid tumors; 600 mg dose group,Three of 3
same,Patients with stable disease (SD) lasting >8 weeks,"advanced solid tumors; all dose levels, 95% CI: 34–80",58%
same,Reduction in the sum of the longest diameters of tumor target lesions,advanced solid tumors; one patient with metastatic thymoma,27%
same,Time on study with SD,"advanced solid tumors; patient with liposarcoma, 31 cycles",14.2 months
same,"Objective response rate (Cheson criteria, independent central review, interim analysis)",[2]; 11 of 33 evaluable patients,33%
same,Clinical benefit rate,[2]; 18 of 33 patients,55%
same,Concentrations that inhibit proliferation,[3],sub-to-low micromolar
same,"Apoptosis signalling (Bim, Bax, Caspases 3, 8 and 9 up; Bcl-xL down)",multiple myeloma cells,pro-apoptotic signals were seen
